Source: ChEMBL document CHEMBL1671683, “Activity of linezolid in an in vitro pharmacokinetic-pharmacodynamic model using different dosages and Staphylococcus aureus and Enterococcus faecalis strains with and without a hypermutator phenotype” (Antimicrob Agents Chemother, 2010)

How the values were obtained:
[1] = in vitro; settings: two-compartment pharmacokinetic/pharmacodynamic model, iv, 200 mg
[2] = Total clearance in two-compartment pharmacokinetic/pharmacodynamic model at 600 mg, bid administered as 0.5 hrs infusion; assay type: ADME, organism-based; settings: iv
[3] = Residual concentration at the end of the administration interval in two-compartment pharmacokinetic/pharmacodynamic model at 800 mg, bid administered as 0.5 hrs infusion; assay type: ADME; settings: iv, read-out: Drug uptake
[4] = system: Staphylococcus aureus; assay: Bactericidal activity against 13 hrs peripheral compartment culture samples of Staphylococcus aureus RN4220 MutS2 in two-compartment pharmacokinetic/pharmacodynamic model assessed as effect on bacterial count at 600 mg, bid administered as 0.5 hr infusion; assay type: functional
Outline: (§1)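 An 18-h culture concentrated 50-fold was injected into the peripheral compartment 3 h pre-sampling (~10^8 CFU/ml E. faecalis, 10^9 S. aureus). Counts came from dilution plating (detection limit 2–3 log10 CFU/ml), expressed as Δlog CFU/ml from treatment start. Run in duplicate.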

[5] = system: Enterococcus faecalis; assay: ABBC (0 to 24 hrs) in Enterococcus faecalis ATCC 29212 in two-compartment pharmacokinetic/pharmacodynamic model at 200 mg, bid administered as 0.5 hr infusion for 2 days; assay type: functional
Outline: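 Hollow-fibre two-compartment model in cation-adjusted, protein-free MH broth at 37°C. Human total-plasma linezolid profile simulated as 0.5-h infusion every 12 h for 48 h. Concentrated 18-h culture injected into the peripheral compartment 3 h before first sample, giving about 10^8 (E. faecalis) or 10^9 (S. aureus) CFU/ml. Viable counts by dilution plating over 0–24 h. Area indices calculated versus growth control curve. Duplicate runs.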

[6] = system: Enterococcus faecalis; assay: Bactericidal activity against 24 hrs peripheral compartment culture samples of Enterococcus faecalis ATCC 29212 in two-compartment pharmacokinetic/pharmacodynamic model assessed as effect on bacterial count at 600 mg, bid administered as 0.5 hr infusion; assay type: functional
Outline: as §1

[7] = Tmax in two-compartment pharmacokinetic/pharmacodynamic model at 600 mg, bid administered as 0.5 hrs infusion; assay type: ADME, organism-based; settings: iv
Outline: (§2)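 Two-compartment in vitro hollow-fibre model in cation-adjusted, protein-free Mueller-Hinton broth at 37°C. Human total-plasma linezolid profile simulated as 0.5-h infusion every 12 h for 48 h, computer-controlled syringe pump into central compartment. […] Peripheral samples assayed by validated HPLC-UV (quantification limit 0.39 μg/ml). Tmax read directly from concentration-time profiles. Run in duplicate.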

[8] = system: Enterococcus faecalis; assay: Bactericidal activity against 1 hr peripheral compartment culture samples of Enterococcus faecalis Ef1497 in two-compartment pharmacokinetic/pharmacodynamic model assessed as effect on bacterial count at 600 mg, bid administered as 0.5 hr infusion; assay type: functional
Outline: (§3)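 Two-compartment hollow-fibre model in cation-adjusted, protein-free MH broth, 37°C. Linezolid given as simulated 0.5-h infusion twice daily. Inoculum grown 18 h, concentrated 50-fold and placed in the peripheral compartment 3 h before t0. Peripheral samples at set times counted by dilution plating. First 10-fold dilution not plated, limiting detection to 2–3 log10 CFU/ml. Δlog CFU/ml taken from t0 count. Duplicates.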

[9] = system: Enterococcus faecalis; assay: Bactericidal activity against 14 hrs peripheral compartment culture samples of Enterococcus faecalis Ef1497 MutM3 in two-compartment pharmacokinetic/pharmacodynamic model assessed as effect on bacterial count at 200 mg, bid administered as 0.5 hr infusion; assay type: functional
Outline: as §1

[10] = system: Staphylococcus aureus; assay: Bactericidal activity against 1 hr peripheral compartment culture samples of Staphylococcus aureus RN4220 MutS2 in two-compartment pharmacokinetic/pharmacodynamic model assessed as effect on bacterial count at 600 mg, bid administered as 0.5 hr infusion; assay type: functional
Outline: as §3

[11] = system: Enterococcus faecalis; assay: Bactericidal activity against 12 hrs peripheral compartment culture samples of Enterococcus faecalis Ef1497 MutM3 in two-compartment pharmacokinetic/pharmacodynamic model assessed as effect on bacterial count at 200 mg, bid administered as 0.5 hr infusion; assay type: functional
Outline: as §3

[12] = system: Enterococcus faecalis; assay: Bactericidal activity against 14 hrs peripheral compartment culture samples of Enterococcus faecalis ATCC 29212 in two-compartment pharmacokinetic/pharmacodynamic model assessed as effect on bacterial count at 200 mg, bid administered as 0.5 hr infusion; assay type: functional
Outline: as §1

[13] = Mean residence time in two-compartment pharmacokinetic/pharmacodynamic model at 200 mg, bid administered as 0.5 hr infusion over 24 hrs; assay type: ADME, organism-based; settings: in vivo, iv
[14] = system: Enterococcus faecalis; assay: Bactericidal activity against 24 hrs peripheral compartment culture samples of Enterococcus faecalis Ef1497 MutM3 in two-compartment pharmacokinetic/pharmacodynamic model assessed as effect on bacterial count at 600 mg, bid administered as 0.5 hr infusion; assay type: functional
Outline: as §1

[15] = Cmax in two-compartment pharmacokinetic/pharmacodynamic model at 600 mg, bid administered as 0.5 hrs infusion; assay type: ADME, organism-based; design: dose 600 mg; settings: iv
[16] = Tmax in two-compartment pharmacokinetic/pharmacodynamic model at 200 mg, bid administered as 0.5 hrs infusion; assay type: ADME, organism-based; settings: iv
Outline: as §2

[17] = AUC in two-compartment pharmacokinetic/pharmacodynamic model at 600 mg, bid administered as 0.5 hr infusion over 24 hrs; assay type: ADME; design: dose 600 mg, time < 24 hr; settings: in vivo, iv
[18] = Residual concentration at the end of the administration interval in two-compartment pharmacokinetic/pharmacodynamic model at 800 mg, bid administered as 0.5 hr infusion over 24 hrs; assay type: ADME; settings: in vivo, iv
[19] = Total clearance in two-compartment pharmacokinetic/pharmacodynamic model at 800 mg, bid administered as 0.5 hr infusion over 24 hrs; assay type: ADME, organism-based; settings: in vivo, iv
[20] = system: Enterococcus faecalis; assay: Bactericidal activity against 1 hr peripheral compartment culture samples of Enterococcus faecalis Ef1497 MutM3 in two-compartment pharmacokinetic/pharmacodynamic model assessed as effect on bacterial count at 200 mg, bid administered as 0.5 hr infusion; assay type: functional
Outline: as §3

[21] = Cmax in two-compartment pharmacokinetic/pharmacodynamic model at 200 mg, bid administered as 0.5 hrs infusion; assay type: ADME, organism-based; design: dose 200 mg; settings: iv
[22] = system: Staphylococcus aureus; assay: Bactericidal activity against 12 hrs peripheral compartment culture samples of Staphylococcus aureus RN4220 MutS2 in two-compartment pharmacokinetic/pharmacodynamic model assessed as effect on bacterial count at 600 mg, bid administered as 0.5 hr infusion; assay type: functional
Outline: as §1

[23] = system: Staphylococcus aureus; assay: Bactericidal activity against 24 hrs peripheral compartment culture samples of Staphylococcus aureus RN4220 MutS2 in two-compartment pharmacokinetic/pharmacodynamic model assessed as effect on bacterial count at 600 mg, bid administered as 0.5 hr infusion; assay type: functional
Outline: as §1

[24] = system: Enterococcus faecalis; assay: Bactericidal activity against 24 hrs peripheral compartment culture samples of Enterococcus faecalis ATCC 29212 in two-compartment pharmacokinetic/pharmacodynamic model assessed as effect on bacterial count at 200 mg, bid administered as 0.5 hr infusion; assay type: functional
Outline: as §1

[25] = system: Enterococcus faecalis; assay: Bactericidal activity against 0.5 hrs peripheral compartment culture samples of Enterococcus faecalis ATCC 29212 in two-compartment pharmacokinetic/pharmacodynamic model assessed as effect on bacterial count at 200 mg, bid administered as 0.5 hr infusion; assay type: functional
Outline: as §3

[26] = AUC in healthy human at 600 mg, iv, bid administered as 0.5 hr infusion; assay type: ADME, organism-based; settings: plasma
[27] = system: Enterococcus faecalis; assay: Bactericidal activity against 2 hrs peripheral compartment culture samples of Enterococcus faecalis Ef1497 in two-compartment pharmacokinetic/pharmacodynamic model assessed as effect on bacterial count at 800 mg, bid administered as 0.5 hr infusion; assay type: functional
Outline: as §1

CC(=O)NC[C@H]1CN(c2ccc(N3CCOCC3)c(F)c2)C(=O)O1 [LINEZOLID]
half-life [1]: 6.27 h
clearance [2]: 232 mL/min
concentration at 0.5 h [3]: 1150 ng/mL
log10CFU/ml [4]: -0.81
ABBC [5]: 5.11 log10CFU/ml.hr
log10CFU/ml [6]: 0.32
Tmax [7]: 0.5 h
log10CFU/ml [8]: -0.05
log10CFU/ml [9]: 0.41
log10CFU/ml [10]: 0.02
log10CFU/ml [11]: 0.29
log10CFU/ml [12]: 0.55
MRT [13]: 7.95 h
log10CFU/ml [14]: 0.44
Cmax [15]: 13400 ng/mL
Tmax [16]: 0.5 h
AUC at 24 h [17]: 35400 ng·h/mL
Drug uptake [18]: 1.42 µg/mL
clearance [19]: 228 mL/min
log10CFU/ml [20]: 0.02
Cmax [21]: 4380 ng/mL
log10CFU/ml [22]: 0.21
log10CFU/ml [23]: 0.52
log10CFU/ml [24]: 0.83
log10CFU/ml [25]: -0.08
AUC at 0.5 h [26]: 88100 ng·h/mL
log10CFU/ml [27]: -0.13
